Assay results as given in article PMC11795718 (Angewandte Chemie (International Ed. in English), 2024).

Columns and labels:
h-15-LOX-1 = target: T1, h-15-LOX-1 (Homo sapiens, UniProt P16050); test: Michaelis-Menten / Lineweaver-Burk kinetics; format: biochemical
T1 sequence (P16050 1-662): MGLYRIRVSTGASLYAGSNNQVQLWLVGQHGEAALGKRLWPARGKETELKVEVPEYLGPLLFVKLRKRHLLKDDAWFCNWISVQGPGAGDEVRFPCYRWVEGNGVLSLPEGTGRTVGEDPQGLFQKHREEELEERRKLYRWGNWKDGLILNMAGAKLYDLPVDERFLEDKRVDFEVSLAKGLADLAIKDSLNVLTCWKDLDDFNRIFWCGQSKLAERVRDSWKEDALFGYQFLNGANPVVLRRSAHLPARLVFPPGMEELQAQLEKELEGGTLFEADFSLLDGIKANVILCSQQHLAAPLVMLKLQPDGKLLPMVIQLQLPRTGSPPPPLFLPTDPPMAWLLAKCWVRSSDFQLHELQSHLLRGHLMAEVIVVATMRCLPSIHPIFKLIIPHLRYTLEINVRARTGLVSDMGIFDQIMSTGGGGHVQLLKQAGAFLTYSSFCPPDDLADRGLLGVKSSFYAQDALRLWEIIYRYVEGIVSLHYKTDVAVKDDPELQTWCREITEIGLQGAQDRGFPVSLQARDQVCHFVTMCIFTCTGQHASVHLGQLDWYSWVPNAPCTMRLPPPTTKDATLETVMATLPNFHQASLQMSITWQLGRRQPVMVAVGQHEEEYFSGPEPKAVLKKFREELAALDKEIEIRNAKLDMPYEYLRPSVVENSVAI

[1] = tested on: 15‐LOX‐1 in RAW 264.7 cells; test: cell-based competition assay; parameters: species or system murine; settings: for competition with BAM10 labelling, 10-fold competitor: 5 μM BAM10, competitor 10-fold (50 μM); for competition with BAM10 labelling, equimolar competitor: 5 μM BAM10, equimolar concentration of competitor
C. elegans = test: growth and imaging of BAM10-treated C. elegans; format: in vivo, Caenorhabditis elegans; settings: 5 μM BAM10, competitor 50 μM, co-treated plates
soybean LOX = soybean LOX inhibition; format: biochemical; settings: selectivity
purified 15‐LOX‐1 [2] = target: T2, purified 15‐LOX‐1 (Homo sapiens, UniProt P16050); test: MS-based proteomics of covalent modification; format: binding; settings: adduct after preincubation with purified 15-LOX-1
T2 sequence (P16050 1-662): T1 sequence (P16050 1-662)

purified 15‐LOX‐1 [3] = target: T2, purified 15‐LOX‐1; test: fluorescence labeling of recombinant purified 15-LOX-1; format: binding; settings: applied prior to the probe BAM10
In short: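 Recombinant purified human 15‑LOX‑1 was incubated briefly with the fluorescent probe, then acetone‑precipitated, leaving excess probe in the supernatant; fluorescence of the labelled protein was read. For the dot‑blot, enzyme with or without pre‑incubation with a reference inhibitor was probe‑treated; controls lacked enzyme. Duplicates (n=2).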

RAW 264.7 cells = test: imaging-based cell permeability and retention assay; parameters: species or system murine; settings: live RAW 264.7 cells, timeframe of the experiment
In short: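 Live RAW 264.7 cells were treated in situ on the confocal microscope with the fluorescein‑tagged probe at room temperature. Images were recorded immediately and continuously to follow cellular uptake over time.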

`CC#CCC#CCCCC=O` [BAM1] was tested, and the “type of inhibition (Lineweaver–Burk plots)” value (h-15-LOX-1) was “noncompetitive inhibition”.
With `CC#CCC#CCCCC=NNc1ccccc1` [BAM3] the “competition with BAM10 labelling, 10-fold competitor” value [1] was “reduction of BAM10 fluorescence intensity”, the “competition with BAM10 labelling, equimolar competitor” value [1] was “not significant” and the “competition with BAM10 fluorescence in the pharynx” value (C. elegans) was “reduced BAM10 fluorescence intensity”. The “difference in inhibitory potency in favor of human 15-LOX-1 over soybean LOX” value (soybean LOX) was 4 fold and the “mass increase of tryptic peptide [YTLEINVRAR] (amino acids 395–404)” value (purified 15‐LOX‐1 [2]) was 230 Da.
With `CCCCNC(=O)c1cc(-c2ccccc2)sc1N` [ThioLox, reference compound] the “competition with BAM10 labelling, 10-fold competitor” value [1] was “decreased almost to background levels”, the “competition with BAM10 labelling, equimolar competitor” value [1] was “not significant” and the “competition with BAM10 fluorescence in the pharynx” value (C. elegans) was “reduced BAM10 fluorescence intensity”. For the same molecule, the “effect on BAM10 labeling of the enzyme (dot-blot)” value (purified 15‐LOX‐1 [3]) was “reduced labeling of the enzyme”.
In the case of `O=C1OC2(c3ccc(O)cc3Oc3cc(O)ccc32)c2ccccc21` [fluorescein], the cell permeability (RAW 264.7 cells) is reported as “impermeable”.
